Source: PubChem
PTEN del growth = growth suppression of PTEN-null HCT116, primary screen, cell-based, CellTiter-Glo; HCT116 PTEN-null viability, 60 h; hits give low values; viability, % at 10 µM; hit rate 1.2% among 140,000;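 active means viability at or below a set limit, 4 SD under the median of all tested compounds, cut at about 3.7% in these data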;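 further: PTEN knockout HCT116 line with beta catenin targeted HCT116 as companion control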
H69AR growth 86K = proliferation blockers of H69AR lung cancer cells, primary screen, cell-based, human, 86K library | H69AR lung tumor viability, ATP luminescence, 72 h; hits give low values | hit rate 6% among 85,000 | viability, % at 10 µM | AID 598, 2007;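 active means viability at or below 40%; inactive means viability above 40%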;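 further: multidrug resistant small cell line overexpressing MRP-1 efflux transporter; 100% = mean luminescence of untreated control wells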
Lung fibro prol = antiproliferative effect on LL 47 fibroblasts – human, LL 47 cells, CellTiter-Glo luminescence, primary screen; LL 47 human lung fibroblast viability, ATP luminescence; hits give low values; AID 719, 2007; viability, % at 10 µM; hit rate 1.1% among 85,000;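 active means viability at or below 50% in the single dose screen; inactive means viability above 50%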;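 further: compound exposure lasted 72 h before the ATP readout; 100% = median luminescence of untreated cell-only wells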
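Test system: LL 47 human lung fibroblasts / Quantity: 1,150 cells in each well / Medium: IMEM growth medium with 15% fetal bovine serum / Incubation: 72 h compound exposure at 37 °C after overnight plating / Detection: CellTiter-Glo luminescence measuring cellular ATP / Read-out: % viability versus median cells-only luminescence / Benchmarks: cell-only wells, no compound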
Pyk2 oligo antag = antagonists of Pyk2 self-association, primary screen, Q293 cells, FERM NanoBiT luminescence, HTS | hits give low values | z-score (the deposit names both 25 µM and 10 µM) | AID 1347419, 2020 | hit rate 0.83% among 99,000 | Protein-tyrosine kinase 2-beta (Homo sapiens), Q14289;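 active means Z-score of -3 or lower, scaled per plate to the spread of control and sample wells; inactive means z-score above -3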;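 further: negative z-score means lost luminescence so less FERM oligomerization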
Target sequence (Q14289 whole entry, looked up): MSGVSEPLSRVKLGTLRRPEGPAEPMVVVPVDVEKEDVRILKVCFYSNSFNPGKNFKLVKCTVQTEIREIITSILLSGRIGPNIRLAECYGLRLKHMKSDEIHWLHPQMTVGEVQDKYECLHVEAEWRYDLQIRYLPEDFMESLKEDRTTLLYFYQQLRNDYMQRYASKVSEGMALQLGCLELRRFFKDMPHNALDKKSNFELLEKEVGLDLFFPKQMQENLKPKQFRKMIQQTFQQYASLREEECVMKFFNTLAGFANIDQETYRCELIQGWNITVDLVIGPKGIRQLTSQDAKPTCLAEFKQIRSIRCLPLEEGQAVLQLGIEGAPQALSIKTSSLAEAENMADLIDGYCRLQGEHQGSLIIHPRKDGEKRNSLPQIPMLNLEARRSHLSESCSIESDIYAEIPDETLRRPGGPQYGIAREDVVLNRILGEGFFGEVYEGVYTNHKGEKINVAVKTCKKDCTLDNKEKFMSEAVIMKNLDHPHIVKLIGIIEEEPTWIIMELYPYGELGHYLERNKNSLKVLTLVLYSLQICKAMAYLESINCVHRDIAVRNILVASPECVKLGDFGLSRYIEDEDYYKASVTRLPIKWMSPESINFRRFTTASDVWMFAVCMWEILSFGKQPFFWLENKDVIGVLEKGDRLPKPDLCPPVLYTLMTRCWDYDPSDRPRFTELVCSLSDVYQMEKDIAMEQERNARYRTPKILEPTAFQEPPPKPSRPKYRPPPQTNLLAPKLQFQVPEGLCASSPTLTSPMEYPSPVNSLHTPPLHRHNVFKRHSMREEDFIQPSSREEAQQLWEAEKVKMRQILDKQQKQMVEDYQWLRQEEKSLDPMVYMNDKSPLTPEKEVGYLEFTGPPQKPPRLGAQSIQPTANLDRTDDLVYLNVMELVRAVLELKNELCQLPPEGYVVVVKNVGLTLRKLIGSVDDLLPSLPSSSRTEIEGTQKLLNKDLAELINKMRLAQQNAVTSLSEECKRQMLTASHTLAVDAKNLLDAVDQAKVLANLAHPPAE
HUVEC inhibit = inhibitors of HUVEC proliferation, primary screen, cell-based, 384-well; CellTiter-Glo luminescence, 72 h; hits give low values; viability, % at 10 µM (by protocol); AID 648, 2007; hit rate 1.1% among 86,000;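 active means viability at or below 30%; inactive means viability above 30%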;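 further: 100% = median luminescence of DMSO-only cell control wells on each plate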
HCT116 bCat-KO = primary screen for growth suppressors in beta-catenin knockout HCT116 cells (colon tumor, human); viability, % at 10 µM; hit rate 1.5% among 140,000; HCT116 beta-catenin knockout viability, CellTiter-Glo, 60 h; hits give low values;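 active means viability at or under a set limit, the compound median less 4 SD, cut at about 6% in these data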;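 further: 0% = Hyamine 1622 control at 20 µM and 100% = untreated cell control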
The depositor's hits bear a star; nt = not tested or not shown. Many of the other results were omitted from the sample, so hits are more common in it than they were.

SMILES | PTEN del growth | H69AR growth 86K | Lung fibro prol | Pyk2 oligo antag | HUVEC inhibit | HCT116 bCat-KO
COc1ccc2c(c1)c1ncnc(N3CCN(Cc4ccc5c(c4)OCO5)CC3)c1n2C | 17.4 | 27.6* | 91.1 | nt | 64.5 | 12.7
O=S(=O)(NC12CC3CC(CC(C3)C1)C2)c1ccc(F)cc1 | 80.2 | 99.1 | 96.8 | -1.53 | 112.1 | 77.9
COc1ccc(C2=NOC(C(=O)NCCCn3ccnc3)C2)cc1 (stereo unspecified) | 87.0 | 92.2 | 92.1 | -0.17 | 99.0 | 93.0
CCOC(=O)c1ccc(NC(=O)CSc2nc3cccnc3n2C)cc1 | 68.6 | 95.0 | 89.2 | 0.7 | 93.3 | 70.2
CCCn1nc(NC(=O)c2cccs2)c2cc3ccccc3nc21 | 58.8 | 49.7 | 96.0 | 0.01 | 72.4 | 55.6
Cc1sc2nc(CSCC(=O)Nc3ccccc3C#N)[nH]c(=O)c2c1C | 95.9 | nt | nt | 0.08 | nt | 97.1
CC(C)(C)NC(=O)Cn1c(-c2nonc2N)nc2ccccc21 | 103.0 | 94.4 | 98.8 | -1.11 | 83.5 | 96.4
O=C(c1cc(-c2cccc(O)c2)on1)N1CCN(C(c2ccccc2)c2ccccc2)CC1 | 41.2 | 5.2* | 84.5 | nt | 79.7 | 42.9
CCOCCCNC(=O)COc1ccc(OC)cc1 | 99.2 | 78.5 | 107.1 | 0.5 | 101.3 | 101.2
CCOc1ccc2nc(NC3=NC(c4ccc(OC)cc4)CC(=O)N3)nc(C)c2c1 (stereo unspecified) | 1.8* | nt | nt | 0.34 | nt | 1.4*
Cc1cnn(-c2cc(N/N=C/c3ccccc3F)ncn2)c1 | 2.6* | nt | nt | 2.22 | nt | 21.4
Cc1cc(C)c2nc(-c3ccccn3)cc(C(=O)Nc3ccc(S(=O)(=O)Nc4cc(C)on4)cc3)c2c1 | 64.9 | nt | nt | -3.03* | nt | 79.5
Cc1csc(NC(=O)c2nc(-c3ccccc3)n(-c3ccccc3)n2)n1 | 49.7 | 26.1* | nt | -1.93 | 102.5 | 49.6
COc1ccc(/C=C2\CCc3ccccc3C2=O)cc1Cn1cccn1 | 2.2* | nt | nt | -2.53 | nt | 2.9*
O=C(c1ccc2snnc2c1)N1CCSCC1 | 101.6 | 35.3* | nt | 0.66 | 91.7 | 101.0
CCOC(=O)C1CSC(CC(=O)Nc2ccc(Cl)cc2)C(=O)N1 (stereo unspecified) | 85.1 | 107.1 | 102.8 | -0.25 | 96.2 | 89.2
O=C1CC(N(Cc2ccc3c(c2)OCO3)C(=O)Nc2ccc(F)cc2)C(=O)N1c1ccccc1 (stereo unspecified) | 75.6 | 83.9 | 87.9 | 0.56 | 85.8 | 81.8
COc1ccc(-n2ncc3c(NCCN4CCOCC4)ncnc32)cc1 | 113.6 | 85.2 | 90.4 | 1.08 | 95.1 | 96.3
CCCCCc1nc2c(C#N)c(-c3ccc(Cl)cc3)ccn2n1 | 75.1 | nt | nt | -0.58 | nt | 80.5
O=C(c1ccccc1Oc1ccccc1)N1CCN(c2ccccc2F)CC1 | 74.2 | 85.2 | 85.3 | -1.93 | 102.4 | 74.4
Cc1csc(SCC(=O)Nc2nc3ccccc3s2)n1 | 93.3 | 86.2 | 102.3 | -0.27 | 88.3 | 99.3
CCOC(=O)N1CCC(=NNS(=O)(=O)c2cccc([N+](=O)[O-])c2)CC1 | 111.4 | nt | nt | 0.03 | nt | 103.2
COc1ccc(CN=C(C)c2c(C(F)(F)F)[nH]n(-c3nc4ccccc4s3)c2=O)cc1 | 37.6 | 12.5* | 101.1 | -0.56 | 22.3* | 32.8
CN1CCc2c(sc3c2C(=O)NC(c2ccccn2)N3)C1 (stereo unspecified) | 93.3 | 93.2 | 99.3 | -0.02 | 100.5 | 91.1
O=C1NC(c2ccccc2)=C(c2nc3ccccc3s2)C(c2ccccc2)N1 (stereo unspecified) | 68.4 | nt | nt | -3.65* | nt | 81.8
SMILES | PTEN del growth | H69AR growth 86K | Lung fibro prol | Pyk2 oligo antag | HUVEC inhibit | HCT116 bCat-KO
Nc1nonc1C(=O)NCCNS(=O)(=O)c1ccc(Br)cc1 | 55.6 | nt | nt | -0.19 | nt | 56.9
Cc1ccc(S(=O)(=O)CCC(=O)c2ccc(O)cc2O)cc1 | 29.6 | 1.0* | 86.9 | 0.03 | 86.8 | 45.1
CCOc1ccc(NC(=NCc2ccc3c(c2)OCO3)SC2CC(=O)N(c3ccc(OCC)cc3)C2=O)cc1 (stereo unspecified) | 8.5 | 100.7 | 43.3* | -0.7 | 25.9* | 2.2*
CCOC(=O)c1ccccc1NC(=O)COc1cc(=O)n(CC)c2ccccc12 | 101.0 | 86.8 | 98.2 | -4.16* | 68.8 | 87.2
Cc1cc(NC(=O)c2ccc(C)s2)n(-c2nc3ccccc3[nH]2)n1 | 37.0 | nt | nt | nt | nt | 53.4
COc1ccc(-c2oc3ncnc(NCCN4CCOCC4)c3c2-c2ccc(OC)cc2)cc1 | 18.2 | 17.8* | 77.0 | -1.47 | 71.3 | 24.4
O=C(NCCc1ccccc1)c1c(F)c(F)c(F)c(F)c1F | 88.8 | nt | nt | nt | nt | 94.6
CN(CCO)c1cc(Sc2nc3ccccc3s2)c2nonc2c1[N+](=O)[O-] | 101.6 | 4.3* | 29.6* | -0.24 | 74.9 | 110.0
O=C(Nc1nnc(C2CC2)s1)c1cc(-c2ccccc2)nn1-c1ccccc1 | 87.4 | 81.7 | 101.5 | -3.18* | 101.1 | 93.2
CCOC(=O)c1cc(C)sc1/N=C/C1=C(O)CCCC1=O | 94.9 | nt | nt | -0.28 | nt | 96.1
CC(C)(C)c1nnc2sc(SCC(=O)c3ccc(Cl)cc3)nn2c1=O | 93.3 | 72.6 | 97.1 | 0.16 | 70.2 | 89.7
O=C1CC(C2CCCO2)C(=O)N1c1ccccc1 (stereo unspecified) | 106.7 | 81.2 | 96.1 | -0.73 | 83.3 | 98.3
O=S(=O)(Nc1nc2ccccc2nc1NCCN1CCOCC1)c1cccc(Cl)c1 | 91.0 | 96.1 | 96.5 | -0.04 | 87.9 | 96.8
COc1cc(C(=O)Nc2cc(C)ccn2)cc(OC)c1OC | 95.9 | 79.2 | 104.1 | -1.13 | 94.1 | 90.2
COC(=O)c1nn(-c2ccccc2)c(-c2ccccc2)c1C(=O)c1ccccc1 | 68.2 | nt | nt | -3.33* | nt | 70.2
O=C(Nc1cccc2c1CCCC2)c1ccncc1 | 98.3 | 109.1 | 91.1 | 0.03 | 90.9 | 93.5
COc1ccccc1-c1nnc(NC(=O)c2ccccc2F)o1 | 83.8 | 1.9* | 88.4 | nt | 95.5 | 69.0
O=C(Nc1ccc(Br)cn1)c1ccc2nccnc2c1 | nt | 33.9* | 87.7 | 1.56 | 65.4 | nt
COc1ccc(CNC(=O)c2c(C)oc3c2C(=O)c2ccccc2C3=O)cc1 | 1.3* | nt | nt | nt | nt | 1.3*
Cc1cccn2c(=O)c3cc(C(=O)N4CCc5ccccc54)n(C)c3nc12 | nt | 25.3* | 91.0 | nt | 60.0 | nt
O=C(CSc1nnc(SCc2cccc3ccccc23)s1)N/N=C/C=C/c1ccccc1[N+](=O)[O-] | 90.6 | nt | nt | nt | nt | 90.0
Cc1onc(-c2c(F)cccc2Cl)c1C(=O)Nc1sc2c(c1C(N)=O)CCC2 | 15.5 | 15.9* | 76.3 | -1.98 | 69.8 | 22.8
CC(=O)c1cccc(NC(=O)C(OC(=O)/C=C/c2ccc3c(c2)OCO3)c2ccccc2)c1 (stereo unspecified) | 88.4 | nt | nt | 0.55 | nt | 95.8
N=c1c2c(ncn1Cc1ccco1)Oc1ccc3ccccc3c1C2c1ccccc1 (stereo unspecified) | 4.7 | nt | nt | nt | nt | 8.5
CCCCn1nc(NC(=O)c2cccs2)c2cc3ccccc3nc21 | 72.3 | 61.5 | 105.2 | -3.15* | 73.4 | 68.8
